Apaf1 inhib – human Apaf-1 inhibition; reconstituted apoptosome caspase-3 activity, DEVD-Rh110 fluorescence; O14727; inhibition, % at 20 µM; 0.71% of 330,000 active; active = inhibition of at least 40% at 20 µM;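 also: plate controls were DMSO wells for no effect and DEVD-CHO caspase inhibitor wells for full effect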
Target sequence (O14727 whole entry, looked up): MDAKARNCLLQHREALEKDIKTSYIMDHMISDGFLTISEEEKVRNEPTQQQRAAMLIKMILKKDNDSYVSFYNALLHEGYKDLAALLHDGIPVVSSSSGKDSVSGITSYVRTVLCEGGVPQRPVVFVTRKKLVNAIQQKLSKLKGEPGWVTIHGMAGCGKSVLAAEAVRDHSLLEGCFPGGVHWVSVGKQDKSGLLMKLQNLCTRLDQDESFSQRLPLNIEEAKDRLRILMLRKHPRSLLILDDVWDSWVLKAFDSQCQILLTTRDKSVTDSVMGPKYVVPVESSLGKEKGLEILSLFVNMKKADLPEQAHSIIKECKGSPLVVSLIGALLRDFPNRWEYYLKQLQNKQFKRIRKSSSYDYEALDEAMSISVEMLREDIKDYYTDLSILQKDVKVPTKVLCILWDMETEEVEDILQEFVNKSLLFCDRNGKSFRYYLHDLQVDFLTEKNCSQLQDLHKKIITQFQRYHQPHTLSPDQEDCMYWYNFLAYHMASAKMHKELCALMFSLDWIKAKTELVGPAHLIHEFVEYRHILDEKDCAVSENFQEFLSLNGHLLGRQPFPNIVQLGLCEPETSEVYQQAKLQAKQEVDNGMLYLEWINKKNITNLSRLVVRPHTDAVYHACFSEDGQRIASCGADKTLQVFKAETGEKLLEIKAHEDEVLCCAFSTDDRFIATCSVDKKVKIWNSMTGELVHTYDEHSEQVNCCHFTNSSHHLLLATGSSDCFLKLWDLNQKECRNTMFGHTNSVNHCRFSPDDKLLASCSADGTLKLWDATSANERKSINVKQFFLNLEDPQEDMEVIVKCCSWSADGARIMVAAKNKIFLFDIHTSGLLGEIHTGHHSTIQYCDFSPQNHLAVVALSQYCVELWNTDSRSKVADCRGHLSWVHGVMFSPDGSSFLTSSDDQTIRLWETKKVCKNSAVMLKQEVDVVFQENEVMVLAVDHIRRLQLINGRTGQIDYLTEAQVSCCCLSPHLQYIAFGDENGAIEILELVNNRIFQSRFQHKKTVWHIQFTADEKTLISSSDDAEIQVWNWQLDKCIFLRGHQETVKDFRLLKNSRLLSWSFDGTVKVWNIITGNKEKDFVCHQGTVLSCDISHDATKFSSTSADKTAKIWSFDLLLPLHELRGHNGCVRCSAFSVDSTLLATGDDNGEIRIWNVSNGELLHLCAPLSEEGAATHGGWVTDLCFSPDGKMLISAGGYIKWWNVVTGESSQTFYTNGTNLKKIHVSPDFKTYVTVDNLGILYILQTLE
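Medium: Hepes buffer, pH 7.5 / System: biochemical Apaf-1 apoptosome reconstitution / Measured by: Rh110 fluorescence, excitation 480 nm, emission 540 nm / Times: compound with Apaf-1, dATP, procaspase-3 30 min, then 50 min reaction, room temperature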
MEKK3 PB1 HTS – raises or lowers MEK5 binding to the human MEKK3 PB1 domain | Q99759 | bead-based flow cytometry, Alexa488-MEK5 binding to MEKK3; actives lie on both sides; 0 = blocked by unlabeled MEK5, 100 = vehicle | binding response (% of control), % at 10 µM | 1.4% of 290,000 active;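 active = binding response more than 3 SD above or below the average of its plate-row segment, actives on both sides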;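 also: Alexa488 bead fluorescence after subtracting the streptavidin-only scavenger bead signal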
MEKK2mut PB1 HTS – signal of MEK5 binding to mutant human MEKK2 PB1 domain; bead flow cytometry, Alexa488-MEK5 binding to MEKK2 mutant; percent response, % at 10 µM; 0.35% of 290,000 active; AID 1530; in the data active = percent response above about 24%, passing the limit was not always enough
UCH37 inh – blocks the human deubiquitinase UCH37 | Q9Y5K5 | purified proteasome/UCH37, Ub-AMC cleavage fluorescence | inhibition, % (no concentration beside the values) | 0.33% of 330,000 active | AID 588478;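 active = mean inhibition over replicate wells above about 20%, limit read from the data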;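 also: 0% = compound-free wells with enzyme and 100% = wells lacking proteasome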
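Reagent: Ub-AMC substrate; assay system: Proteasome-associated human UCH37 deubiquitinase; controls: no-proteasome and no-compound wells; read-out: % inhibition of Ub-AMC cleavage fluorescence; timing: 30 min preincubation with enzyme, 25 min cleavage at room temperature; signal: AMC fluorescence from Ub-AMC cleavage, excitation 355 nm, emission 460 nm; buffer or medium: Tris-HCl pH 7.4 plus ovalbumin, ATP-MgCl2, DTT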
UBC13 inh – blocks human UBC13 polyubiquitin chain formation | P61088 | TR-FRET | inhibition, % at 20 µM | 0.47% of 330,000 active | AID 485273; in the data active = inhibition above about 45%, passing the limit was not always enough
MEKK2 WT-MEK5 – raises or lowers MEK5 binding to wildtype human MEKK2 PB1 domain | Q9Y2U5 | bead flow cytometry, Alexa488-MEK5 binding to MEKK2 WT; actives lie on both sides | binding response (% of control), % at 10 µM | 1.1% of 290,000 active; in the data active = binding response below about 67% or above about 130%
MEKK2wt confirm – raises or lowers MEK5 binding to wildtype human MEKK2, retest; binding response (% of control), % at 10 µM; 2.4% of 5,900 active; shares compounds with MEKK3 PB1 HTS; AID 1892; bead flow cytometry, Alexa488-MEK5 binding to MEKK2 WT; actives lie on both sides; in the data active = binding response below about 16% or above about 210%; inactive = in between
MEKK2mut-MEK5 – signal of MEK5 binding to mutant human MEKK2, retest; shares compounds with MEKK3 PB1 HTS; bead flow cytometry, Alexa488-MEK5 binding to MEKK2 mutant; percent response, % at 10 µM; 2% of 5,900 active; AID 1893; in the data active = percent response mostly above about 71%, no sharp cut-off; inactive = mostly below about 38%;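 also: higher means compound restores mutant binding toward wildtype level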
MEKK3-MEK5 inh – MEKK3-MEK5 PB1 inhibition, single concentration confirmation; shares compounds with MEKK3 PB1 HTS; AID 1894; binding response (% of control), % at 10 µM; bead flow cytometry, Alexa488-MEK5 binding to MEKK3; hits give low values; 1.8% of 5,900 active;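 active = binding response below 72% of control, or above a set upper limit, though filed actives all read lower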;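 also: 100% = DMSO only wells and 0% = binding blocked by excess unlabeled MEK5; lower values mean stronger disruption of MEK5 binding to MEKK3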
* hit, by the source's call; i = inactive; . = no result shown; [ ] = remark or other dose. An excerpt weighted towards active compounds, which were near 3% of everything screened.

SMILES	Apaf1 inhib	MEKK3 PB1 HTS	MEKK2mut PB1 HTS	UCH37 inh	UBC13 inh	MEKK2 WT-MEK5	MEKK2wt confirm	MEKK2mut-MEK5	MEKK3-MEK5 inh
COc1ccc(C(=O)Nc2ccc3oc(-c4cccnc4)nc3c2)cc1OC	5	99	-12	-26	6	85	.	.	.
c1nc(NCC2(N3CCOCC3)CCCCC2)c2ccsc2n1	-313	123*	4	2	-6	117	106	7	108
COc1cc(CNCCc2c[nH]c3ccccc23)ccc1OCc1ccc(F)cc1	19	106	47*	-2	43	197*	144	14	87
CC(C)NCC(O)COc1ccc2c(c1)CCC2 (centres undefined)	-2	140*	1	6	8	108	95	-3	90
CCOC(=O)N1CCN(C(=O)CN(c2ccccc2OC)S(=O)(=O)c2ccc(C)cc2)CC1	-26	12*[inhibitor]	-25	1	-4	18*[inhibitor]	100	0	103
CCOc1cc(N2CCOCC2)c(OCC)cc1NC(=O)CN1CCCC1	1	132*	1	3	0	108	101	-1	99
N#Cc1nc(-c2ccco2)oc1NCCc1ccccc1	1	100	4	-8	14	101	.	.	.
FC(F)(F)COc1cc(-c2nnc(SCc3ccccc3)n2Cc2ccco2)cc(OCC(F)(F)F)n1	22	106	1	7	1	103	.	.	.
Cc1ccc2c(CC(=O)NC3CCCc4ccccc43)coc2c1 (centres undefined)	8	147*	0	-2	6	109	107	8	102
Cc1ccc(S(=O)(=O)CC(=O)NCc2ccccc2)cc1	-3	100	13	1	-9	104	.	.	.
CCCCn1c(SCC(=O)Nc2nc(C)cs2)nnc1-c1cccnc1	-7	1.0*[inhibitor]	-41	-1	1	1.0*[inhibitor]	110	14	107
Cc1ccc(C=NNC(=O)C2(C)CC2(Br)Br)cc1 (centres undefined)	.	.	.	12	.	.	.	.	.
Cc1ccc(S(=O)(=O)c2cccc(S(=O)(=O)N3CCOCC3)c2)cc1S(=O)(=O)N1CCOCC1	0	2.0*[inhibitor]	-15	0	6	2.0*[inhibitor]	97	-8	95
N#CCCN1CCN(Cn2c3ccccc3c3ccccc32)CC1	5	98	-1	2	-7	99	.	.	.
Cc1ccc(S(=O)(=O)NCCCCCC(=O)N(C)C)cc1	6	71*[inhibitor]	-11	2	-4	77	105	6	106
COC(=O)CCCC1=CC2=C(c3ccccc3)C(=O)C(C)(OC(=O)C3CCCC3)C(=O)C2=CN1c1ccccc1 (centres undefined)	17	128*	1	0	-40	154*	87	-5	94
O=C(NCc1n[nH]c(=S)n1-c1ccc(F)cc1)c1ccc(S(=O)(=O)N2CCOCC2)cc1	22	104	2	1	-6	104	.	.	.
Cn1nc(C(C)(C)C)cc1C(=O)NNC(=O)c1cccc(Cl)c1	-2	102	4	0	0	100	.	.	.
Fc1ccccc1N1CCN(Cc2cccnc2)CC1	-2	92	-2	1	-16	96	.	.	.
COc1cccc(NC(=O)CN(c2cccc(C(F)(F)F)c2)S(C)(=O)=O)c1	11	80*[inhibitor]	-4	1	5	81	101	2	100
Cc1cc(NCc2ccccc2)c2ccccc2n1	-2	111	8	5	0	149*	116	9	103
CCCn1c(N2CCN(C(=O)Nc3ccccc3)CC2)nc2ccccc21	-8	90	-9	-1	2	85	.	.	.
COc1cc(/C=C/C(=O)OCC(=O)Nc2ccc(C)c(S(=O)(=O)N3CCCCC3)c2)ccc1O	12	147*	0	-14	-6	108	103	-6	103
Cc1ccc(-c2nc3ccccc3n3nnnc23)cc1	.	82*[inhibitor]	-6	.	.	86	98	-10	101
CC(C)(NO)C(=NO)c1ccc(Cl)cc1	.	.	.	3	.	.	.	.	.
SMILES	Apaf1 inhib	MEKK3 PB1 HTS	MEKK2mut PB1 HTS	UCH37 inh	UBC13 inh	MEKK2 WT-MEK5	MEKK2wt confirm	MEKK2mut-MEK5	MEKK3-MEK5 inh
CCO[C@H]1OC(C(=O)NCc2nc3ccccc3[nH]2)=C[C@@H](C2CC2)[C@@H]1CCCO	-3	1.0*[inhibitor]	12	4	-1	2.0*[inhibitor]	100	-2	101
O=C(COC(=O)Cc1ccccc1[N+](=O)[O-])NCc1ccc(Cl)cc1	4	143*	0	1	4	107	109	1	106
CN(C)N=Cc1cc([N+](=O)[O-])ccc1O	.	.	.	11	.	.	.	.	.
CN(C)CCn1c2ccccc2c2nc3ccc([N+](=O)[O-])cc3cc21	-3	105	4	4	-5	113	.	.	.
O=C(NCc1ccccc1)C(=O)NCC1OCCN1S(=O)(=O)c1cccs1 (centres undefined)	-3	113	9	3	-6	101	.	.	.
Cc1cccc(NS(=O)(=O)c2c(C)n[nH]c2C)c1	-22	81*[inhibitor]	-5	0	-4	90	96	-11	94
CCC1=C(OC(=O)N(CC)CC)N2C(=O)OC(=NCCc3c[nH]c4ccccc34)[C@]2(Cc2ccccc2)[C@H]2C1=CC[C@H]1C(=O)N(CC(=O)OC)C(=O)[C@H]12	19	2.0*[inhibitor]	0	3	2	2.0*[inhibitor]	98	-4	99
COC(=O)CCC(=O)Nc1ccc(C)cc1OC(=O)CCC(=O)OC	4	114	28*	5	-3	115	96	-4	101
C[C@@H]1NC(=O)/C(=C\c2ccccc2Br)NC1=O	0	99	2	1	-1	102	.	.	.
Cc1c(C2=CCN(S(=O)(=O)c3ccc(Br)cc3)CC2)c2ccccc2n1C	5	101	0	-4	8	103	.	.	.
O=c1[nH]c(/C=C/c2ccccc2[N+](=O)[O-])nc2ccccc12	5	132*	0	.	-20	110	89	-5	89
CC(=O)Nc1nonc1NC(C)=O	-2	2.0*[inhibitor]	-15	4	-2	3.0*[inhibitor]	100	0	104

Source: PubChem BioAssay (several laboratories)
